This note sets out measurements from ChEMBL document CHEMBL2057099, “Synthesis of rocaglamide hydroxamates and related compounds as eukaryotic translation inhibitors: synthetic and biological studies” (J Med Chem, 2012).

Activity calls are given as the source filed them. The rule behind the calls is not given here.

For orientation: solubility means how much of the substance goes into solution per volume. For orientation: IC50 means the concentration that inhibits the measured activity by half.

For data set [1], the target named is Eukaryotic initiation factor 4A-I (Oryctolagus cuniculus) (UniProt P29562). Description: Inhibition of eIF4A1-mediated FF/HCV/Ren cap-dependent mRNA translation in rabbit reticulocyte lysate by reporter gene assay. On the technique in general: In a reporter assay the amount or activity of a reporter protein is the signal.
Sequence of Eukaryotic initiation factor 4A-I (Oryctolagus cuniculus) (P29562 whole entry): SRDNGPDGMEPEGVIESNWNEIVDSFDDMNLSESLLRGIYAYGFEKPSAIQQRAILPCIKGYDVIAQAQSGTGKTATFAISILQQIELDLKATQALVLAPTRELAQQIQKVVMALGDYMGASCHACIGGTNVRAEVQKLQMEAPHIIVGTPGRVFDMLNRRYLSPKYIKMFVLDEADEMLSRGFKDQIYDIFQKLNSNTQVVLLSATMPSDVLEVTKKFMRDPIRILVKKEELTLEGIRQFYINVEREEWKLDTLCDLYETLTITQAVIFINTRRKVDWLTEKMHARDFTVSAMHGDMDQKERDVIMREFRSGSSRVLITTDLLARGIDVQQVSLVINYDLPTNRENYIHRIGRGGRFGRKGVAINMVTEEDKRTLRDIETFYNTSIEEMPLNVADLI
In data set [2] the target is T1, Eukaryotic initiation factor 4A-I (Homo sapiens, UniProt P60842). Description: Inhibition of eIF4A1-mediated protein synthesis in human HeLA cells assessed as inhibition of [35S]Met incorporation by scintillation counting. Format: cell-based. The method in brief:
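HeLa cells treated with compound or DMSO vehicle. Protein synthesis measured as 35S-Met incorporation, normalised to total protein content and expressed relative to the DMSO control. Values are the average of duplicates with the error of the mean.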

Data set [3] relates to lymphoma. The data set can be described thus: Potentiation of doxorubicin antitumor activity against mouse Eu-myc/myr-AKT lymphoma cells xenografted in C57Bl/6 mouse assessed as tumor-free survival at 0.2 mg/kg, ip administered daily for 5 days. Format: functional, organism-based. More on the design: dose 0.2 mg/kg. In outline: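 C57Bl/6 mice, 6-8 weeks old, received 10^6 Eμ-myc/(myr)Akt lymphoma cells intravenously. Dosing began when tumours were palpable: test agent 0.2 mg/kg i.p. daily for 5 d in PEG 400/5.2% Tween 80, with doxorubicin 10 mg/kg given once on day 2. n=5 per group. Read-out was tumour-free survival (Kaplan-Meier).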

The test system of data set [4] is BJAB. Description: Cytotoxicity against human BJAB cells after 72 hrs by PI-staining based flow cytometric analysis. Type of data set: functional, cell-based. The method in brief:
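BJAB cells exposed 72 h to a concentration series. Viability by propidium iodide staining and flow cytometry, plotted relative to vehicle (DMSO). Mean of three experiments.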

Data set [5] deals with T1, Eukaryotic initiation factor 4A-I. The data set can be described thus: Inhibition of eIF4A1-mediated protein synthesis in human BJAB cells assessed as inhibition of [35S]Met incorporation after 72 hr by scintillation counting. Type of data set: cell-based. In outline:
(§1)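 BJAB lymphoma cells exposed to compound for 1 h or 72 h. Protein synthesis measured as 35S-Met incorporation, normalised to total protein content and expressed relative to DMSO vehicle. Duplicates.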

Data set [6] has the same target. Description: Inhibition of eIF4A1-mediated protein synthesis in human BJAB cells assessed as inhibition of [35S]Met incorporation after 1 hr by scintillation counting. Format: cell-based. The method in brief: as §1
Data set [7] shares this target. The data set can be described thus: Inhibition of recombinant eIF4A1 assessed as depletion of eIF4A1/2 from eIF4F complex at 1 to 10 uM after 1 hr by Western blot analysis. The method in brief:
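eIF4F complex isolated by m7GTP affinity purification. Eluates resolved on 10% SDS-PAGE, then Western blot for eIF4E and eIF4AI/II.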

For data set [8] the target is unchanged. The data set can be described thus: Inhibition of recombinant eIF4A1 assessed as eIF4A1/[32P]mRNA complex formation at 1 to 10 uM after 10 mins by scintillation counting in presence of hippuristanol.
Data set [9] shares this target. The data set can be described thus: Inhibition of recombinant eIF4A1 assessed as eIF4A1/[32P]mRNA complex formation after 10 mins by scintillation counting. The method in brief:
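Binding of eIF4AI to radiolabelled RNA. Mean of three experiments with standard error of the mean.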

Data set [10] has as its system Mus musculus. Description: Hematotoxicity in C57Bl/6 mouse assessed as effect on CD4 T cells at 0.2 mg/kg, ip administered for 5 days measured 2 hrs post last dose by FACS analysis. Type of data set: organism-based, T-cell. More on the design: dose 0.2 mg/kg, route intraperitoneal. As to conditions: in vivo. Background: A flow cytometer gives signals particle by particle.

The test system of data set [11] is Mus musculus. Description: Hematotoxicity in C57Bl/6 mouse assessed as effect on […] T cells at 0.2 mg/kg, ip administered for 5 days measured 2 hrs post last dose by FACS analysis. To be noted: in vivo. More on the design: dose 0.2 mg/kg, route intraperitoneal. Type of data set: organism-based, T-cell.
Data set [12] has as its system Mus musculus. The data set can be described thus: Hematotoxicity in C57Bl/6 mouse assessed as effect on Ly-6G myeloid cells at 0.2 mg/kg, ip administered for 5 days measured 2 hrs post last dose by FACS analysis. Type of data set: organism-based. More on the design: dose 0.2 mg/kg, route intraperitoneal. As to conditions: in vivo.
Data set [13] concerns Mus musculus. Description: Hematotoxicity in C57Bl/6 mouse assessed as effect on B220 pre-B/B cells at 0.2 mg/kg, ip administered for 5 days measured 2 hrs post last dose by FACS analysis. Type of data set: organism-based. More on the design: dose 0.2 mg/kg, route intraperitoneal. As to conditions: in vivo.
Data set [14] is described as follows: Metabolic stability in mouse liver microsomes assessed as compound remaining after 1 hr. Type of data set: ADME, Microsome. To be noted: read-out: Stability. In outline:
(§2)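 Incubation with human or murine liver microsomes, read as percent compound remaining after 1 h.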
Background: Liver microsomes are vesicles of endoplasmic reticulum, rich in cytochrome P450 enzymes.

Data set [15] can be described thus: Metabolic stability in human liver microsomes assessed as compound remaining after 1 hr. As to conditions: read-out: Stability. Format: ADME, Microsome. In outline: as §2
Data set [16] can be described thus: Metabolic stability in human plasma assessed as compound remaining after 3 hrs. Format: ADME, cell-free. As to conditions: read-out: Stability. The method in brief: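 Stability in human plasma measured as percent compound remaining after 3 h.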
Data set [17] can be described thus: Permeability of the compound by PAMPA assay at pH 7.4. Type of data set: ADME.
Data set [18] is described as follows: Plasma protein binding in human after 4 hrs. Type of data set: ADME, cell-free. As to conditions: read-out: PPB (converted). In outline:
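Human plasma protein binding measured after 4 h exposure.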

Data set [19] in a line: Permeability of the compound by PAMPA assay at pH 6.2. Format: ADME.
Data set [20] in a line: Solubility of the compound at pH 7.4. Type of data set: physicochemical. As to conditions: buffer. The method in brief: (§3)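 Solubility measured at pH 5.0, 6.2 and 7.4.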
Data set [21] can be described thus: Permeability of the compound by PAMPA assay at pH 5. Type of data set: ADME.
A short description of data set [22]: Solubility of the compound at pH 6.2. Format: physicochemical. To be noted: buffer. The method in brief:
as §3

The nature of data set [23]: Solubility of the compound at pH 5. Format: physicochemical. To be noted: buffer. The method in brief:
as §3

T1 sequence (P60842 whole entry): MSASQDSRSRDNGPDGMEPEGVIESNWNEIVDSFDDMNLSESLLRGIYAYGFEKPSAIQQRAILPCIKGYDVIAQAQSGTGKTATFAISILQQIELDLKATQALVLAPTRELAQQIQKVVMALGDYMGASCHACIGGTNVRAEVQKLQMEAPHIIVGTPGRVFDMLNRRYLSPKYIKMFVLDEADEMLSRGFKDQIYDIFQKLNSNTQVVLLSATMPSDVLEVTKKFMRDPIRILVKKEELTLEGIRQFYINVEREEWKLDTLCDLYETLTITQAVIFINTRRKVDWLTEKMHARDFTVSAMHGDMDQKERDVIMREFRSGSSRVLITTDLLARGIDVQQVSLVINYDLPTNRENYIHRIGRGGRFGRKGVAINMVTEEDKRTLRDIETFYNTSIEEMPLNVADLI

Regarding `CONC(=O)C1C(O)C2(O)c3c(OC)cc(OC)cc3OC2(c2ccc(OC)cc2)C1c1ccccc1` (racemic), in data set [1], the inhibition result was “Active”.

In the case of `COc1ccc(C23Oc4cc(OC)cc(OC)c4C2(O)C(O)C(C(=O)NOCCO)C3c2ccccc2)cc1` (racemic), the inhibition result in [2] and in data set [1] was “Active” each time.

`CONC(=O)[C@@H]1[C@H](O)[C@]2(O)c3c(OC)cc(OC)cc3O[C@]2(c2ccc(OC)cc2)[C@H]1c1ccccc1`: the inhibition result in [1] was “inactive”.

Take `COC(=O)[C@H]1[C@@H](O)[C@@]2(O)c3c(OC)cc(O[C@@H]4O[C@@H]([C@H](O)CO)CO[C@H]4OC)cc3O[C@@]2(c2ccc(OC)cc2)[C@@H]1c1ccccc1`: the result in data set [3] was Active. Besides, the inhibition entry in data set [4], in [5], in data set [6] and in data set [7] was “Active” in each case. In addition, in data set [8], the inhibition result is “inactive”. Besides, the inhibition entry in data set [9] is “Dose-dependent effect”.

Turning to `COc1ccc(C23Oc4cc(OC)cc(OC)c4C2(O)C(O)C(C(=O)NOCCOCCOCCNC(C)=O)C3c2ccccc2)cc1` (racemic), the inhibition result in [2] and in data set [1] was “Active” in each case.

On to `COc1ccc([C@@]23Oc4cc(OC)cc(OC)c4[C@]2(O)[C@H](O)[C@H](C(=O)c2ccc(CO)o2)[C@H]3c2ccccc2)cc1`, for which, in data set [1], the inhibition result is “Active”.

As for `CONC(=O)[C@H]1[C@@H](O)[C@@]2(O)c3c(OC)cc(OC)cc3O[C@@]2(c2ccc(OC)cc2)[C@@H]1c1ccccc1`, the Activity entry in [10], in data set [11], in data set [12] and in data set [13] was “Non-toxic” throughout. Moreover, the remaining at 1 h in [14] and in [15] was more than 95% throughout. In addition, the remaining at 3 h in [16] was found to be 100%. Besides, the permeability result in data set [17], in data set [19] and in data set [21] was “permeable” in each case. Further, the fraction unbound at 4 h in data set [18] was 0.18. Further, the solubility in data set [20], in data set [22] and in data set [23] was more than 150 mg/mL each time. Moreover, in data set [3], the result was Active. For the same compound, the values for the IC50 in data set [4], in data set [5] and in data set [6] were 1.5 nM, 0.5 nM and 20 nM, respectively. For the same compound, the inhibition result in data set [7] and in [1] was “Active” throughout. Also, in [8], the inhibition result is “inactive”. Besides, in data set [9], the inhibition entry is “Dose-dependent effect”.

Turning to `COc1ccc(C23Oc4cc(OC)cc(OC)c4C2(O)C(O)C(C(=O)NOCC2CC2)C3c2ccccc2)cc1` (racemic), the inhibition entry in data set [1] was “Active”.
